These results are taken from ChEMBL document CHEMBL5653631, “A Potent and Selective ULK1 Inhibitor Suppresses Autophagy and Sensitizes Cancer Cells to Nutrient Stress” (iScience, 2018).

The target of test [1] is Focal adhesion kinase 1 (Homo sapiens) (UniProt Q05397). In words: Inhibition of human recombinant FAK at 15 nM in presence of ATP by radiometric assay relative to control.
For test [2], the target named is T1, Homeodomain-interacting protein kinase 4 (Homo sapiens) (UniProt Q8NE63).
T1 sequence (whole entry): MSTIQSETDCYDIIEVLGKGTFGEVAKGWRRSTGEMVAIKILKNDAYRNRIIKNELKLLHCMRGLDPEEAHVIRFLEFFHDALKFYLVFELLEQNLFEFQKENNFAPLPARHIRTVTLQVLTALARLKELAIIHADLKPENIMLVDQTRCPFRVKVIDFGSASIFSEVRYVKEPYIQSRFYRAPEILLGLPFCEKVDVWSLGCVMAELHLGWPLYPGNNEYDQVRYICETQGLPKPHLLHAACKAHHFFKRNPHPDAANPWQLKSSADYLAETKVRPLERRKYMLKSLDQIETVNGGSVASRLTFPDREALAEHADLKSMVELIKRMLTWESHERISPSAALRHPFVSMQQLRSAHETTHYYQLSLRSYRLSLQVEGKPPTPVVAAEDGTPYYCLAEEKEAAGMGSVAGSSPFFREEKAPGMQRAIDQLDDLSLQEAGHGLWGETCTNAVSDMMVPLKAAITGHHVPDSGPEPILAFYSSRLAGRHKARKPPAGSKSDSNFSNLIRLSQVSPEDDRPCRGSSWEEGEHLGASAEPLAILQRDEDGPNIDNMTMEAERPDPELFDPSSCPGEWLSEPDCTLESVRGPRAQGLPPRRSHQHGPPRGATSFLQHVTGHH
In words: Inhibition of human recombinant HIPK4 at 15 nM in presence of ATP by radiometric assay relative to control.

Test [3] addresses T2, Activin receptor type-1 (Homo sapiens) (UniProt Q04771).
T2 sequence (whole entry): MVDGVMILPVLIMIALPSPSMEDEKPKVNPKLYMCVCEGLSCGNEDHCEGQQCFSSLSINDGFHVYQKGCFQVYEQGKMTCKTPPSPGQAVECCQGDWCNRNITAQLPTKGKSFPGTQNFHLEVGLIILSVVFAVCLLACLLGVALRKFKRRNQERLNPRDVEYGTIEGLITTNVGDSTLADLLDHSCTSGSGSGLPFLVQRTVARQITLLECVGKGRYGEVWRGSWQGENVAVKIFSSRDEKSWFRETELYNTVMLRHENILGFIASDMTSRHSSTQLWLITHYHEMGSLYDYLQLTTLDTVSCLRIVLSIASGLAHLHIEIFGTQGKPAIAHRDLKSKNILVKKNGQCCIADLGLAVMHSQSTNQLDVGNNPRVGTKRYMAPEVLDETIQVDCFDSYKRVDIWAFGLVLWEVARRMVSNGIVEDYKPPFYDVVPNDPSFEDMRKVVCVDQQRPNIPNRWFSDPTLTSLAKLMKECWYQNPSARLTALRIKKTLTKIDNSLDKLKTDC
In words: Inhibition of human recombinant ALK2 at 15 nM related to control ULK1. The essentials:
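Panel of 327 recombinant human kinases, each assayed in vitro by radiometric activity assay in duplicate at a single inhibitor concentration per compound, chosen with reference to its ULK1 inhibition. Activity remaining was expressed as percent of vehicle control, and percent inhibition was calculated as 100 minus percent activity remaining.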

The target of test [4] is Calcium/calmodulin-dependent protein kinase type II subunit delta (Homo sapiens) (UniProt Q13557). The test is described as follows: Inhibition of human recombinant CaMK2d at 15 nM related to control ULK1.
The species named for another test is Homo sapiens. In words: Inhibition of human recombinant CK1d at 15 nM related to control ULK1.
For test [5], the target named is Ribosomal protein S6 kinase alpha-4 (Homo sapiens) (UniProt O75676). The test is described as follows: Inhibition of human recombinant MSK2 at 15 nM related to control ULK1.
For test [6], the target named is T3, Serine/threonine-protein kinase Nek11 (Homo sapiens) (UniProt Q8NG66).
T3 sequence (whole entry): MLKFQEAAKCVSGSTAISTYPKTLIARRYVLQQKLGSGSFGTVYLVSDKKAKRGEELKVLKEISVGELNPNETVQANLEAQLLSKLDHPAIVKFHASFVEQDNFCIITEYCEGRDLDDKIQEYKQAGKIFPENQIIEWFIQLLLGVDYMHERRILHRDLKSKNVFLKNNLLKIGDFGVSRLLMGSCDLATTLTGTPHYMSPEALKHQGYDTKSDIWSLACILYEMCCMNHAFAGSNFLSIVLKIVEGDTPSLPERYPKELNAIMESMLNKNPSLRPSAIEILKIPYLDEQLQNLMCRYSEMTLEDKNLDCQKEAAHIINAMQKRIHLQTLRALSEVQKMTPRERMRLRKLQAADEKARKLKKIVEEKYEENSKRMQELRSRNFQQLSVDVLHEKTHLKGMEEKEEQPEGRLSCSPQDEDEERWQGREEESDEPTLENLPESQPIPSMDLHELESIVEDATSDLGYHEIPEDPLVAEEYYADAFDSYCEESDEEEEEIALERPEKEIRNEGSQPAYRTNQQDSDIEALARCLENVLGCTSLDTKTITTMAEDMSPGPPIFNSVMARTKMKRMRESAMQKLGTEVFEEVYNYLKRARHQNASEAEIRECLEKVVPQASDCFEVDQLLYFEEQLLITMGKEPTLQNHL
The test is described as follows: Inhibition of human recombinant NEK11 at 40 nM in presence of ATP by radiometric assay relative to control.

Test [7] has as its target Calcium/calmodulin-dependent protein kinase kinase 2 (Homo sapiens) (UniProt Q96RR4). In words: Inhibition of human recombinant CaMKK2 at 40 nM related to control ULK1.
The target in test [8] is T4, Tyrosine-protein kinase TXK (Homo sapiens) (UniProt P42681).
T4 sequence (whole entry): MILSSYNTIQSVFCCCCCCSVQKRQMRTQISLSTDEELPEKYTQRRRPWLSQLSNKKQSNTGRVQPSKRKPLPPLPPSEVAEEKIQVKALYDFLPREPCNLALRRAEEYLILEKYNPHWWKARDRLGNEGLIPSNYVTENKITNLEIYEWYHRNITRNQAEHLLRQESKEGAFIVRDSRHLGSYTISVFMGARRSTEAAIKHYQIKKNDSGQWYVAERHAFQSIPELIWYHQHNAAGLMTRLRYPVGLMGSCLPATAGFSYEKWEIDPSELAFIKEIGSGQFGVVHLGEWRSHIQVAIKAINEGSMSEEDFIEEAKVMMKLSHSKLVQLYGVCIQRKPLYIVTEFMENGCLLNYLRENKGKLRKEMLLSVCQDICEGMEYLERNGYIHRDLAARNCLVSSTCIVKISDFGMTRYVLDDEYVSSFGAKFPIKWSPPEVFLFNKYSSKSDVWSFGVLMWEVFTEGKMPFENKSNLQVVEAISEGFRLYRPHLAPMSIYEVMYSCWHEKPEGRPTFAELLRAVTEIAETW
In words: Inhibition of human recombinant TXK at 500 nM in presence of ATP by radiometric assay relative to control.

The target of test [9] is Serine/threonine-protein kinase PLK3 (Homo sapiens) (UniProt Q9H4B4). In words: Inhibition of human recombinant PLK3 at 500 nM related to control ULK1.
Chain of Serine/threonine-protein kinase PLK3 (Homo sapiens) (Q9H4B4 whole entry, looked up): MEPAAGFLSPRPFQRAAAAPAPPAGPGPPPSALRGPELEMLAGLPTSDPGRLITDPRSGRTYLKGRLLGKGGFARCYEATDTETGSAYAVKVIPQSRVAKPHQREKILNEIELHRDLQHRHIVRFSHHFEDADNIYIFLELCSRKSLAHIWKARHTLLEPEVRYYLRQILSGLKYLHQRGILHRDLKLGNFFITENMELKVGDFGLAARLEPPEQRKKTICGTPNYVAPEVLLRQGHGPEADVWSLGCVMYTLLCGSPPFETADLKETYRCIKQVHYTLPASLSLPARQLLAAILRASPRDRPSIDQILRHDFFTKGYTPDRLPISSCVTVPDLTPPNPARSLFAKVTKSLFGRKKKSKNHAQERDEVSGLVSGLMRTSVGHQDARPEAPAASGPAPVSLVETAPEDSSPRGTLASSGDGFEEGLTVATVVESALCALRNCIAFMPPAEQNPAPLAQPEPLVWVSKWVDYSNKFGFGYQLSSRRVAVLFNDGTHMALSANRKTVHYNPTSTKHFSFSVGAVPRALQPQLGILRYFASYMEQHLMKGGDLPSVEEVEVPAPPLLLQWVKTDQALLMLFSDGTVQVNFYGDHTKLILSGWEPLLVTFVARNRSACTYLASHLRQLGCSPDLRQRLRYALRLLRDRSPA

Chain of Calcium/calmodulin-dependent protein kinase type II subunit delta (Homo sapiens) (Q13557 whole entry): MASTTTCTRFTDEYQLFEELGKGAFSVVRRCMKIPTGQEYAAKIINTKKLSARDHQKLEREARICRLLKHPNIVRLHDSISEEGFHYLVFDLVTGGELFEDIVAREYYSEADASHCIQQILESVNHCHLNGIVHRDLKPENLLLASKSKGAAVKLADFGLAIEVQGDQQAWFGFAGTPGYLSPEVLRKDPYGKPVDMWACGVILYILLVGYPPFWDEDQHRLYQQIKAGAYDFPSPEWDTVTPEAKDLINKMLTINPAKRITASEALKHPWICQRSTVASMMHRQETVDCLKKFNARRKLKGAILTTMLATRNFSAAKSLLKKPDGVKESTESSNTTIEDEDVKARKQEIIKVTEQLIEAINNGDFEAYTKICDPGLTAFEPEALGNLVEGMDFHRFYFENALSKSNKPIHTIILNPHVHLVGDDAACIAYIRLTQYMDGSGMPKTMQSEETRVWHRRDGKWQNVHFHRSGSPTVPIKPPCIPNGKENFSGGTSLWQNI
Chain of Ribosomal protein S6 kinase alpha-4 (Homo sapiens) (O75676 whole entry, looked up): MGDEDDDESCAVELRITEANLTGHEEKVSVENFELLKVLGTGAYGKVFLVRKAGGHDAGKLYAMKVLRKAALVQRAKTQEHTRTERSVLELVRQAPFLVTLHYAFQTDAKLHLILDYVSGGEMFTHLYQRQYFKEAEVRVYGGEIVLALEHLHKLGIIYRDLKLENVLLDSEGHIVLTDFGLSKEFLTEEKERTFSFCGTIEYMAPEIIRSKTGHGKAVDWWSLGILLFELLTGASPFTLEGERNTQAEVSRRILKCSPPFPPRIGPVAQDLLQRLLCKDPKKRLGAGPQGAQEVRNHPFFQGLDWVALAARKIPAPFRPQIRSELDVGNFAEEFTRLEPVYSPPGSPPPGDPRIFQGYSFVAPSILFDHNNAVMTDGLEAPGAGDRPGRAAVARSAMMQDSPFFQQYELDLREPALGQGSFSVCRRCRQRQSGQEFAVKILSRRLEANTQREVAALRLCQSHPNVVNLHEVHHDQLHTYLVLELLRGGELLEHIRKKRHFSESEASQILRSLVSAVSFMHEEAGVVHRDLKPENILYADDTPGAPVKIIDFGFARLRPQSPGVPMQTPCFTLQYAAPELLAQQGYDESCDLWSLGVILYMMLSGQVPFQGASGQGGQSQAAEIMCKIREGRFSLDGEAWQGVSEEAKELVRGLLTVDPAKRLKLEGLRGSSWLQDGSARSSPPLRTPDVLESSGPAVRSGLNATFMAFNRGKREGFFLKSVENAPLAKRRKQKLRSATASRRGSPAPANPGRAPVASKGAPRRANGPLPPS
Chain of Calcium/calmodulin-dependent protein kinase kinase 2 (Homo sapiens) (Q96RR4 2-588 limits assumed): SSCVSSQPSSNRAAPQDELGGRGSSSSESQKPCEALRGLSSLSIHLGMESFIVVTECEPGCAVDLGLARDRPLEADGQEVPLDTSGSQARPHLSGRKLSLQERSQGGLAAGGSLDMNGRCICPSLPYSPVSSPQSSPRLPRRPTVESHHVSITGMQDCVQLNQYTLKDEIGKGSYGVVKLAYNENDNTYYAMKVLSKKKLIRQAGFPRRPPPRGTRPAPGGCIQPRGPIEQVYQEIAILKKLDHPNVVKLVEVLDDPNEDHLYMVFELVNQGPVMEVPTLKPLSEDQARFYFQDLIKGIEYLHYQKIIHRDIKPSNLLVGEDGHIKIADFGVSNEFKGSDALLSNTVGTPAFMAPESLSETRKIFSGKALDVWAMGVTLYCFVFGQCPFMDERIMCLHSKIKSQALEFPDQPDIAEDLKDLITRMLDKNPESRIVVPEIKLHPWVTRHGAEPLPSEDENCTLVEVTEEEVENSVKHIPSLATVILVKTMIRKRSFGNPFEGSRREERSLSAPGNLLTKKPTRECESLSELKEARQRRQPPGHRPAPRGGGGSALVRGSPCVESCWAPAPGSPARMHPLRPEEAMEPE
Chain of Focal adhesion kinase 1 (Homo sapiens) (Q05397 2-1052 limits assumed): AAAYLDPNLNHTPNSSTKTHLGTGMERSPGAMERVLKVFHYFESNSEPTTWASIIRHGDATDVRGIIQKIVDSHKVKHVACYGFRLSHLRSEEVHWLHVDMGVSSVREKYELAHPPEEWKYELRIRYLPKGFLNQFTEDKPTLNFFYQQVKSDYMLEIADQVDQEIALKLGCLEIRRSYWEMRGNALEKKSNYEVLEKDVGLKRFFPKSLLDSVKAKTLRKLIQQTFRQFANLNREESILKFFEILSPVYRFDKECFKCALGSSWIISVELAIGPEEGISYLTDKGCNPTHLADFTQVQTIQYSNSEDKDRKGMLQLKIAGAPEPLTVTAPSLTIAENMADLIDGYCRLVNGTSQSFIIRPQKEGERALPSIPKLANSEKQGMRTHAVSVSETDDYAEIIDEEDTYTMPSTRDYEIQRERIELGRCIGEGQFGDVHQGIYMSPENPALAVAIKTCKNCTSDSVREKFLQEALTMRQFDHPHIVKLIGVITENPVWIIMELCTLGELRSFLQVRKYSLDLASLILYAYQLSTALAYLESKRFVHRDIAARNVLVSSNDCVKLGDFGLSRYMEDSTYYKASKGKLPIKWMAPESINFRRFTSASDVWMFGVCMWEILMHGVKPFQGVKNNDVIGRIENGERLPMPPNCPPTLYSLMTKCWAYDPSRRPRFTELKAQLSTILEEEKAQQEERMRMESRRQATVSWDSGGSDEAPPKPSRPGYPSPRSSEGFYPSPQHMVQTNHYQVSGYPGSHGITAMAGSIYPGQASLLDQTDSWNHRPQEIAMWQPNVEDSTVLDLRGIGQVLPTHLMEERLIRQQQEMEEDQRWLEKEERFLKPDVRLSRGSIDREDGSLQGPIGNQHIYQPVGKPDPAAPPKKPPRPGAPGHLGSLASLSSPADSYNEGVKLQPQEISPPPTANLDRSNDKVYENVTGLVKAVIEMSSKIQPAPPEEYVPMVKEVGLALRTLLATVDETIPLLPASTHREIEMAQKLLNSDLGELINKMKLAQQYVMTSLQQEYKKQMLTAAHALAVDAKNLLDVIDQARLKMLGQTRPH

For `CC(C)[C@H](NC(=O)c1cc(-c2cnn3cc(-c4ccc(OCCN5CCCCC5)cc4)cnc23)cs1)C(F)(F)F`, the inhibition in test [1] and in test [2] was 0% in each case. Besides, the fold change (FC) came out at 0.3 in [3], 0.23 in test [4], 0.03 in the test listed under Homo sapiens and 0 in test [5].
As to `O=C(N[C@@H](C1CC1)C(F)(F)F)c1cc(-c2cnn3cc(-c4ccc(F)cc4)cnc23)cs1`, in test [6], the inhibition is 8%. Also, the fold change (FC) in test [7] stood at 0.
With `CNC(=O)c1ccccc1Oc1nc(Nc2cc(OC)c(OC)c(OC)c2)ncc1Br`, the inhibition in [8] was 17%. Besides, the fold change (FC) in test [9] was 0.

The inhibition is the share of the control response that was lost under treatment.
